Published values gathered from unrelated publications.
Each line is one published result; the experiments were not run side by side.
Cell line: MCF7
Observed: cell growth or viability

COc1ccc(O)c(/C=N/c2nc(SC)nn2-c2ccc(C(=O)O)cc2)c1  IC50 (MTT): 27.3 µM
Oc1ncnc2cc(Nc3nc(-c4ccccc4)cs3)ccc12  IC50 (MTT): 6.21 µM
CN(C)C/C=N/NC(=O)Nc1cc2c(Nc3ccc(F)c(Cl)c3)ncnc2cc1O[C@H]1CCOC1  IC50 (MTT; 72 h): 5.72 µM
Cc1ccc(-c2csc(Nc3ccc4c(O)ncnc4c3)n2)cc1  IC50 (MTT): 6.28 µM
CN1CCN(CCn2cccc2/C=N/NC(=O)Nc2cc3c(Nc4ccc(F)c(Cl)c4)ncnc3cc2O[C@H]2CCOC2)CC1  IC50 (MTT; 72 h): 2.42 µM
COc1cccc2c1C(=O)c1c(O)c3c(c(O)c1C2=O)C[C@@](O)(C(=O)CO)C[C@@H]3O[C@H]1C[C@H](N)[C@H](O)[C@H](C)O1  IC50 (SRB): 0.18 µM
O=[N+]([O-])c1ccc(-c2nc3ccccc3n2Cc2ccccc2)cc1  IC50 (MTT): 9.56 µM
CC(=O)O[C@H]1C(=O)[C@@]2(C)[C@H]([C@H](OC(=O)c3ccccc3)[C@]3(O)C[C@H](OC(=O)[C@H](O)[C@@H](NC(=O)c4ccccc4)c4ccccc4)C(C)=C1C3(C)C)[C@]1(OC(C)=O)CO[C@@H]1C[C@@H]2O  IC50 (MTT; 48 h): 0.006 µM
CCN(CC)C(=S)NC(=O)c1ccc2ccccc2c1  IC50 (48 h): 4.72 µM
COc1cc2ncnc(Nc3ccc(F)c(Cl)c3)c2cc1NC(=O)N/N=C/c1cccn1CCCN1CCCC1  IC50 (MTT; 72 h): 1.33 µM
O=c1[nH]cc(F)c(=O)[nH]1  IC50 (WST-1; 48 h): 3.1 µM
COc1cccc2c1C(=O)c1c(O)c3c(c(O)c1C2=O)C[C@@](O)(C(=O)CO)C[C@@H]3O[C@H]1C[C@H](N)[C@H](O)[C@H](C)O1  IC50 (MTT; 72 h): 0.74 µM
O=S(=O)(NN=Cc1cn(CCN2CCOCC2)c2ccccc12)c1ccc(Cl)cc1  IC50 (MTT; 48 h): 13.2 µM
Oc1ccc(Br)cc1-c1nc2ccccc2[nH]1  IC50 (MTT; 48 h): 5.1 µM
COc1ccc(S(=O)(=O)NN=Cc2cn(CCN3CCOCC3)c3ccccc23)cc1  IC50 (MTT; 48 h): 62.8 µM
COc1cc2ncnc(Nc3ccc(F)c(Cl)c3)c2cc1NC(=O)N/N=C/c1cccn1CCN1CCN(C)CC1  IC50 (MTT; 72 h): 1.85 µM
Cc1ccc2nc(-c3c4ccccc4cc4ccccc34)[nH]c2c1  IC50 (MTT; 48 h): 39 µM
COc1cc2c(Nc3ccc(NC(=O)c4ccccc4)cc3)ncnc2cc1OCCCN1CCOCC1  IC50 (MTS; 72 h): 0.8 µM
COc1cccc(C(c2c(N)nc(SCC(N)=O)[nH]c2=O)c2c(N)nc(SCC(N)=O)[nH]c2=O)c1  IC50 (MTT; 72 h): > 100 µM
CCCCc1ccc2[nH]c(NC(=O)OC)nc2c1  IC50 (CCK-8; 72 h): 0.0996 µM
O=C(/N=c1\scc(-c2ccccc2)n1C1CCCCC1)c1ccc2ccccc2c1  IC50 (48 h): 17.3 µM
CC(C)Cc1ccc(-c2nn(-c3ccc(S(C)(=O)=O)cc3)cc2/C=N\N=C2/NC(=O)CS2)cc1  IC50 (MTT; 48 h): 6.25 µM
F[B-](F)(F)F.[Fe+3].c1cc[cH-]c1.c1cc[cH-]c1  IC50 (MTT): 150 µM
Cc1ccc2nc(-c3ccc(F)cc3)[nH]c2c1  IC50 (MTT; 48 h): 38.6 µM
CS(=O)(=O)c1ccc(-n2cc(/C=N/N=c3\[nH]c(-c4ccc(Br)cc4)cs3)c(-c3ccc(Br)cc3)n2)cc1  IC50 (MTT; 48 h): 16.7 µM
CSc1nc(/N=C/c2cc(C)ccc2O)n(-c2ccc(C(=O)O)cc2)n1  IC50 (MTT): 23.9 µM
COc1cc(/C=C/C(=O)c2ccc(NC(=O)c3ccccc3CN3C(=O)c4ccccc4C3=O)cc2)cc(OC)c1OC  IC50 (MTT; 72 h): 1.88 µM
Cc1ccc2nc(-c3ccc(F)cc3)n(Cc3ccccc3)c2c1  IC50 (MTT): 43.1 µM
Oc1ccc(-c2ccc3ncnc(Nc4cccc(C(F)(F)F)c4)c3c2)cc1  IC50 (MTT; 24 h): 6.19 µM
O=C1NC(c2ccccc2)(c2ccccc2)C(=O)N1Cc1cn(-c2c3ccccc3nc3ccccc23)nn1  IC50 (MTT): 42.7 µM
c1ccc(-c2ccccn2)nc1  IC50 (MTT; 48 h): > 50 µM
Oc1cccc(Nc2ccc3ncnc(Nc4cccc(C(F)(F)F)c4)c3c2)c1  IC50 (MTT; 24 h): 20.5 µM
C[C@H]1[C@@H](O)O[C@@H]2O[C@@]3(C)CC[C@H]4[C@H](C)CC[C@@H]1[C@@]24OO3  IC50 (CCK-8; 48 h): > 50 µM
O=S(=O)(Cc1ccccc1)NN=Cc1cn(CCN2CCOCC2)c2ccccc12  IC50 (MTT; 48 h): 62.5 µM
CCn1c(=N)c(C(=O)NCCOC)cc2c(=O)n3ccccc3nc21  IC50 (MTT; 72 h): > 100 µM
COc1cccc(-c2nc3ccc(C)cc3[nH]2)c1  IC50 (MTT; 48 h): 50.6 µM
c1cnc2c(c1)ccc1cccnc12  IC50 (MTT; 48 h): > 50 µM
CC/C(=C(\c1ccc(O)cc1)c1ccc(OCCNC)cc1)c1ccccc1  IC50 (5 days): 0.675 µM
CCOC(=O)/C=C1\S/C(=N\C(=O)c2ccc3ccccc3c2)N(C2CCCCC2)C1=O  IC50 (48 h): 14.9 µM
CCN(CC)CCCn1cccc1/C=N/NC(=O)Nc1cc2c(Nc3ccc(F)c(Cl)c3)ncnc2cc1O[C@H]1CCOC1  IC50 (MTT; 72 h): 2.49 µM
Cc1ccc2nc(-c3cccc([N+](=O)[O-])c3)[nH]c2c1  IC50 (MTT; 48 h): 19.2 µM
COc1cc2ncnc(Nc3ccc(F)c(Cl)c3)c2cc1NC(=O)N/N=C/c1cccn1CCCN1CCCCC1  IC50 (MTT; 72 h): 2.81 µM
CCNC(=S)NC(=O)c1ccc2ccccc2c1  IC50 (48 h): 6.26 µM
Clc1ccc(-c2nc3ccccc3[nH]2)cc1  IC50 (MTT; 48 h): 67.1 µM
COC(=O)c1ccc(-n2nc(SC)nc2N)cc1  IC50 (MTT): 23.4 µM
COc1ccc(C(=O)O[C@@H]2CN3Cc4c(cc5c(c4OC)OCO5)[C@@]24C=C[C@H](OC)C[C@@H]34)cc1OC  IC50 (WST-1): 4.9 µM
O=C1Nc2c(C(F)(F)F)cccc2[C@@]1(c1ccc(O)cc1)N1CCC(F)(F)C1  IC50 (resazurin; 72 h): 0.022 µM
COc1cc2ncnc(Nc3ccc(F)c(Cl)c3)c2cc1NC(=O)N/N=C/c1cccn1CCN1CCCC1  IC50 (MTT; 72 h): 2.45 µM
CC(C)C[C@H](NC(=O)[C@H](Cc1ccccc1)NC(=O)c1cnccn1)B(O)O  IC50 (ATP luminescence): 0.0088 µM
